pIC50, pKi: −log10 of the molar value.
Assays:
[1] = molecular target: Sodium-dependent serotonin transporter (Rattus norvegicus, UniProt P31652); test: (§1) Compound is evaluated for binding to Serotonin transporter using [3H]citalopram as radioligand in rat brain; type: tissue-based
Method in brief: (§2)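 Binding data supplied by an outside contract lab using published methods. SERT: [3H]citalopram, 0.7 nM final. NET: [3H]desmethylimipramine, 3.0 nM final.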

[2] = molecular target: T1, Sodium-dependent dopamine transporter (Rattus norvegicus, UniProt P23977); test: Displacement of [3H]WIN-35 428 from the dopamine transporter in rat caudate putamen.; type: tissue-based
Method in brief: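 Rat caudate putamen membranes washed in Krebs-HEPES pH 7.4, 0.5% w/v final. Filtration through BSA-soaked GF/B. Compounds run at 0.01 nM–100 μM, three experiments in triplicate. Ki derived by LIGAND nonlinear fitting of two-site binding.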

[3] = molecular target: T2, Muscarinic acetylcholine receptor M1 (Rattus norvegicus, UniProt P08482); test: Binding affinity against Muscarinic acetylcholine receptor M1 sites of rat
T2 sequence (P08482 whole entry): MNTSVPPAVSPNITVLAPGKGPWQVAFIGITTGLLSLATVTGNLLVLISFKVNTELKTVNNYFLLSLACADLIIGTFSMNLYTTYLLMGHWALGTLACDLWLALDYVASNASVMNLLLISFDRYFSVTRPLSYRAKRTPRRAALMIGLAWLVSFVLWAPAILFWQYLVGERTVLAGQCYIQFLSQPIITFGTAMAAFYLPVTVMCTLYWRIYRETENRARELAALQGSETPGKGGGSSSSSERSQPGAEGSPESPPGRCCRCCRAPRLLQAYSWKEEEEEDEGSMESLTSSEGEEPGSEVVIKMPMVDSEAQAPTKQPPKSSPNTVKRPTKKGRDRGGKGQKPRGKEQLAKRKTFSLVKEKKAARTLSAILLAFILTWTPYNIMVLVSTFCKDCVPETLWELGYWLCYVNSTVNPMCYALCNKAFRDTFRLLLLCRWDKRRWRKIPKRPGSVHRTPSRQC
Method in brief: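 Whole rat brain minus cerebellum, membranes made by two-step centrifugation and resuspended in 10 mM Tris pH 7.4. Assay buffer is 10 mM Tris-HCl with 5 mM MgCl2. Membrane is preincubated 5 min with the compound, then [3H]pirenzepine 3 nM final is added for 1 h at 37 °C. Filtration through PEI-soaked GF/B. Compounds run at 0.01 nM–100 μM, ≥3 independent experiments in triplicate.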

[4] = molecular target: T3, Sodium-dependent noradrenaline transporter (Homo sapiens, UniProt P23975); test: (§3) Compound was evaluated for binding to Norepinephrine Transporter (NET) using [3H]desmethylimipramine as radioligand; method in brief: as §2
[5] = molecular target: T1, Sodium-dependent dopamine transporter; test: In vitro inhibition of dopamine uptake in rat tissue, was determined using [3H]DAU as radioligand
Method in brief: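 Rat caudate putamen slices (225 μm, cross-chopped) in oxygenated Krebs-HEPES at 37 °C. Stopped with ice-cold buffer and filtration. Accumulated label extracted with methanol/HCl and counted; filter blank subtracted. IC50 taken from the linear portion of the concentration–response curve by regression.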

[6] = molecular target: T3, Sodium-dependent noradrenaline transporter; test: as §3; conditions: concentration not given here; method in brief: as §2
[7] = molecular target: Sodium-dependent serotonin transporter (Rattus norvegicus) (UniProt P31652); test: as §1; type: tissue-based; conditions: concentration not given here; method in brief: as §2
[8] = molecular target: Sodium-dependent dopamine transporter (Rattus norvegicus) (UniProt P23977); test: Inhibition of binding of [3H]WIN-35 428 to dopamine transporter (in rat caudate putamen) by 10 uM of compound.; type: tissue-based
[9] = molecular target: T3, Sodium-dependent noradrenaline transporter; test: Compound was evaluated for binding to Norepinephrine Transporter (NET).; method in brief: as §2

Chain of Sodium-dependent serotonin transporter (Rattus norvegicus) (P31652 whole entry): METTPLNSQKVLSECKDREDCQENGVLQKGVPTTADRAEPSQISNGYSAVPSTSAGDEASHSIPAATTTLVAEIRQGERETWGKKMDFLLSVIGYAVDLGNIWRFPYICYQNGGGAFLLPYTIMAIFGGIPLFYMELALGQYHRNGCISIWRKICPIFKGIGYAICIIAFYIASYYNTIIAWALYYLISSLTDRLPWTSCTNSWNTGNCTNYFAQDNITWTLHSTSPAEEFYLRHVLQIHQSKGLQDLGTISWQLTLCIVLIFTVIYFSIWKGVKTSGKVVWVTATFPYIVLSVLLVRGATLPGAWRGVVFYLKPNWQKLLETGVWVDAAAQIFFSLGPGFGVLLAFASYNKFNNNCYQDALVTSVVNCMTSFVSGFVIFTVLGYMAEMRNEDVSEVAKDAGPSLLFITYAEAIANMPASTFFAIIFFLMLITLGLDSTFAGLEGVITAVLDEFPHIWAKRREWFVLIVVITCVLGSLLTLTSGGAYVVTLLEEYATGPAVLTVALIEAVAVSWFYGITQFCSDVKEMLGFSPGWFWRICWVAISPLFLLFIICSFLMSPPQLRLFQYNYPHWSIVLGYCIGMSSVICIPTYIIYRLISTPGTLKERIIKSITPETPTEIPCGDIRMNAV
Chain of Sodium-dependent serotonin transporter (P31652 whole entry): as above
T3 sequence (P23975 whole entry): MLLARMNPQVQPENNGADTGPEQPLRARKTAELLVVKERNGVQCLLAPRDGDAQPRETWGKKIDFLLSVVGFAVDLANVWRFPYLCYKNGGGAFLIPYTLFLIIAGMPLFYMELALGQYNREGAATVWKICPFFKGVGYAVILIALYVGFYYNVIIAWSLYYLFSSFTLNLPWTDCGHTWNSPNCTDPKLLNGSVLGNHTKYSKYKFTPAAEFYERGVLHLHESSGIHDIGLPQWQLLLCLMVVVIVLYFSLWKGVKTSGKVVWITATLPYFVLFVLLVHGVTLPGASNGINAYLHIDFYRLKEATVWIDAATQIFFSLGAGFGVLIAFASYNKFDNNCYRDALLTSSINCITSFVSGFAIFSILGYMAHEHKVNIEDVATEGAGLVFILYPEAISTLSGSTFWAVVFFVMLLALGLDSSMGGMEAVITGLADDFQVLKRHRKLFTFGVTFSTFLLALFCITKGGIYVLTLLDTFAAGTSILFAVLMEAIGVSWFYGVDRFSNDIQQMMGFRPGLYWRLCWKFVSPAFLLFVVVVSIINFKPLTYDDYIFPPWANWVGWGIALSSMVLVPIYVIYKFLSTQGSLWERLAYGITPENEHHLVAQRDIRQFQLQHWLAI
T1 sequence (P23977 whole entry): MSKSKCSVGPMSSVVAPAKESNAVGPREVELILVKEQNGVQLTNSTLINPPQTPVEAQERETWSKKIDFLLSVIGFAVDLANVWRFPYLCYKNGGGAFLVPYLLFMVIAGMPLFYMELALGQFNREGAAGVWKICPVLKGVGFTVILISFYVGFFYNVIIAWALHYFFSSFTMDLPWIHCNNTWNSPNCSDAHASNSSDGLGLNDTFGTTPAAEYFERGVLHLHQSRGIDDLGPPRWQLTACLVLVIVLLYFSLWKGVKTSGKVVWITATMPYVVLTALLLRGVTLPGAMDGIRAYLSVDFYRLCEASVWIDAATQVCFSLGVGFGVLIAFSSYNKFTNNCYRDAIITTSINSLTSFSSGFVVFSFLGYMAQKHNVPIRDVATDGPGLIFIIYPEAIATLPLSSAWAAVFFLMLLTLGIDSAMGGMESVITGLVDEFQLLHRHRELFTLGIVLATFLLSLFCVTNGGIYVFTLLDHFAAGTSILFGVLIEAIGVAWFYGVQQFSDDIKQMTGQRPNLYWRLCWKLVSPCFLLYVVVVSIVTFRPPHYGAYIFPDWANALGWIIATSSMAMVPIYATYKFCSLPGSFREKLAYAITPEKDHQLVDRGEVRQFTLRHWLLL
Chain of Sodium-dependent dopamine transporter (Rattus norvegicus) (P23977 whole entry): as above

SMILES: Fc1ccc(C(OC2CC3CCC(C2)N3CCCc2ccccc2)c2ccc(F)cc2)cc1 (configuration not stated)
- pKi [1]: 6.43
- pKi [2]: 7.38
- pKi [3]: 6.87
- pKi [4]: 5.45
- pIC50 [5]: 6.64

SMILES: Fc1ccc(CN2C3CCC2CC(OC(c2ccc(F)cc2)c2ccc(F)cc2)C3)cc1 (configuration not stated)
- inhibition [6]: 60%
- pKi [2]: 7.02
- pKi [3]: 6.21
- pIC50 [5]: 6.70

SMILES: CCCCN1C2CCC1CC(OC(c1ccc(F)cc1)c1ccc(F)cc1)C2 (configuration not stated)
- pKi [1]: 5.76
- pKi [2]: 7.61
- pKi [3]: 6.60
- pKi [4]: 5.88
- pIC50 [5]: 6.43

SMILES: Fc1ccc(C(OC2CC3CCC(C2)N3Cc2ccccc2)c2ccc(F)cc2)cc1 (configuration not stated)
- inhibition [7]: 74%
- pKi [2]: 7.09
- pKi [3]: 6.11
- pKi [4]: 5.68
- pIC50 [5]: 6.54

SMILES: CS(=O)(=O)N1C2CCC1CC(OC(c1ccc(F)cc1)c1ccc(F)cc1)C2 (configuration not stated)
- inhibition [8]: 18%

SMILES: C[N+]1(C)[C@@H]2CC[C@H]1C[C@@H](OC(c1ccc(F)cc1)c1ccc(F)cc1)C2
- inhibition [6]: 38%
- inhibition [7]: 79%
- pKi [2]: 6.97
- pKi [3]: 7.54
- pIC50 [5]: 6.89

SMILES: O=[N+]([O-])c1ccc(CCCCN2[C@@H]3CC[C@H]2C[C@@H](OC(c2ccc(F)cc2)c2ccc(F)cc2)C3)cc1
- pKi [2]: 7.69
- pIC50 [5]: 6.19

SMILES: O=[N+]([O-])c1ccc(-c2ccc(COCCN3C4CCC3CC(OC(c3ccc(F)cc3)c3ccc(F)cc3)C4)cc2)cc1 (configuration not stated)
- pKi [2]: 7.24

SMILES: O=CN1C2CCC1CC(OC(c1ccc(F)cc1)c1ccc(F)cc1)C2 (configuration not stated)
- inhibition [6]: 29.4%
- inhibition [7]: 1.6%
- pKi [2]: 5.69
- pKi [3]: 4.91
- pIC50 [5]: 5.27

SMILES: CN1C2CCC1CC(OC(c1ccc(F)cc1)c1ccc(F)cc1)C2 (configuration not stated) [DIFLUOROBENZTROPINE]
- pKi [1]: 5.61
- pKi [4]: < 5.07

SMILES: Fc1ccc(C(OC2CC3CCC(C2)N3CC2CC2)c2ccc(F)cc2)cc1 (configuration not stated)
- pKi [1]: 5.92
- pKi [2]: 7.49
- pKi [3]: 6.87
- pKi [4]: 5.32
- pIC50 [5]: 6.74

SMILES: Cc1ccc(S(=O)(=O)N2C3CCC2CC(OC(c2ccc(F)cc2)c2ccc(F)cc2)C3)cc1 (configuration not stated)
- inhibition [8]: 0%

SMILES: Fc1ccc(CCCN2C3CCC2CC(OC(c2ccc(F)cc2)c2ccc(F)cc2)C3)cc1 (configuration not stated)
- pKi [2]: 7.22

SMILES: Fc1ccc(C(OCCN2C3CCC2CC(OC(c2ccc(F)cc2)c2ccc(F)cc2)C3)c2ccc(F)cc2)cc1 (configuration not stated)
- pKi [2]: 6.20

SMILES: Fc1ccc(C(OC2CC3CCC(C2)N3)c2ccc(F)cc2)cc1 (configuration not stated)
- pKi [9]: < 5.10
- pKi [1]: 5.68
- pKi [2]: 7.95
- pKi [3]: 6.81
- pIC50 [5]: 8.01

SMILES: C=CCN1C2CCC1CC(OC(c1ccc(F)cc1)c1ccc(F)cc1)C2 (configuration not stated)
- pKi [1]: 5.84
- pKi [2]: 7.52
- pKi [3]: 6.90
- pKi [4]: 5.23
- pIC50 [5]: 7.85

SMILES: CC(=O)N1C2CCC1CC(OC(c1ccc(F)cc1)c1ccc(F)cc1)C2 (configuration not stated)
- inhibition [6]: 8.5%
- inhibition [7]: 1.3%
- pKi [2]: 5.63
- pIC50 [5]: 5.34
